{
  "source": "paper PMC7931646",
  "about": "(The Journal of Experimental Medicine, 2021)",
  "key": {"[1]": {"test": "7-d dose range-finding toxicity and toxicokinetic study in rats", "type": "in vivo, rat"}, "[2]": {"test": "Metabolite profile in hepatocytes", "type": "in vitro ADME", "settings": "metabolite profiling in five species (mouse, rat, dog, NHP, human)", "in_short": "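Test compound at 1 µM was incubated at 37°C for 4 h with cryopreserved hepatocytes from mouse, rat, dog, monkey or human. Metabolite masses and relative abundance came from HPLC/MS/MS peak areas. Structures were characterised by LC/MS/MS on a Q-Trap instrument.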"}, "μ opioid receptors": {"biological_target": "μ opioid receptors (Homo sapiens, UniProt P35372)", "sequence (P35372 whole entry)": "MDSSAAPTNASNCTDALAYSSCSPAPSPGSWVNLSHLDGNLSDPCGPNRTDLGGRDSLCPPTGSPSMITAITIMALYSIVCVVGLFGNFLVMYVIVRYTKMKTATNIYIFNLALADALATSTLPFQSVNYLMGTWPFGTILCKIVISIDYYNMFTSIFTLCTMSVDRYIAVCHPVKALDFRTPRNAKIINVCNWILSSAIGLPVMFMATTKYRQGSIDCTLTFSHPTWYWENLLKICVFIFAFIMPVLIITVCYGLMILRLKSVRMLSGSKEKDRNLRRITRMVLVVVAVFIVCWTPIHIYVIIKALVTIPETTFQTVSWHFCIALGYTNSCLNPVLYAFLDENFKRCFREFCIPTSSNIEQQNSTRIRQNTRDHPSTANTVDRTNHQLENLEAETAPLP", "test": "CEREP off-target radioligand binding panel", "settings": "read-out: inhibition of ligand binding", "in_short": "(§1)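 CEREP secondary-pharmacology panel of 55 receptors, transporters and ion channels. Test compound at 10 µM was assessed for inhibition of binding of a radiolabelled reference ligand specific to each target. Result is percent inhibition of ligand binding.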"}, "[3]": {"tested_on": "Pig-a mutant RBCs and RETs", "test": "GLP 28-d in vivo Pig-a gene mutation study in rats", "parameters": "species or system rat", "settings": "28 d, 6, 20, 60 mg/kg/d (males), 3, 10, 30 mg/kg/d (females)", "in_short": "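GLP study in male and female Sprague-Dawley rats, n = 5 per dose per sex. Test compound in 15% Labrasol:85% water was given by oral gavage for 28 d at 0, 6, 20 or 60 mg/kg/d (males) or 0, 3, 10 or 30 mg/kg/d (females). Peripheral blood was then analysed by flow cytometry for % reticulocytes, mutant-phenotype RBC frequency and mutant-phenotype RET frequency.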"}, "[4]": {"test": "Kinetic solubility in simulated intestinal fluids", "type": "physicochemical", "in_short": "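Dissolved test compound concentration in FaSSIF or FeSSIF simulated intestinal fluids, determined by UV/Vis absorbance.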"}, "[5]": {"test": "Kinetic aqueous solubility, PBS pH 7.4", "type": "physicochemical", "settings": "PBS buffer, pH 7.4, aqueous buffer, kinetic from dmso stock", "in_short": "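Kinetic solubility in PBS at pH 7.4, read by UV/Vis absorbance and reported in micromolar.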"}, "[6]": {"test": "Single-dose i.v./po PK in male Sprague-Dawley rats", "type": "in vivo, rat", "in_short": "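Sprague-Dawley rats received a single i.v. dose of 1 mg/kg (n = 13) or an oral dose of 5 mg/kg (n = 3). Plasma was sampled at 5 min (i.v. only), 15 and 30 min, 1, 2, 4, 8 and 12 h, and 24 and 48 h (po only). Oral bioavailability came from i.v./po comparison; fabs came from kinetic analysis.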"}, "dopamine D1": {"biological_target": "dopamine D1 (Homo sapiens, UniProt P21728)", "sequence (P21728 whole entry)": "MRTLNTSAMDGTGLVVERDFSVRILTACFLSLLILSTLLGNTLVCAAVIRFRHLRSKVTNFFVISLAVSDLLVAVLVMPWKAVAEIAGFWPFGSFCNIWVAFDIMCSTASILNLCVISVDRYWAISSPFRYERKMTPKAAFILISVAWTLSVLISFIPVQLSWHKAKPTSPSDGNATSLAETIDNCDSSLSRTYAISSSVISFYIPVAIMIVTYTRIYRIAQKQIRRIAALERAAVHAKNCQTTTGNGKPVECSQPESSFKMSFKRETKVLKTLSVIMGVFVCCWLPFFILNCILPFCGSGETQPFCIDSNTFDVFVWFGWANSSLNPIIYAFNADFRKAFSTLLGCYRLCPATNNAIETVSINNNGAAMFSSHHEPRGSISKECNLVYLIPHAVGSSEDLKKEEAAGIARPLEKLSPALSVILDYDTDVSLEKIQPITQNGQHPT", "test": "CEREP off-target radioligand binding panel", "settings": "read-out: inhibition of ligand binding", "in_short": "as §1"}, "[7]": {"tested_on": "Aβ42, Aβ40, Aβ38 in plasma and brain extracts", "test": "Chronic 3-mo efficacy in PSAPP transgenic mice", "type": "in vivo, mouse", "settings": "25 mg/kg/d po", "in_short": "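Female PSAPP (APPswe/PSEN1dE9) mice and wild-type C57BL/6J controls, 9–10 per group, housed at 22°C on a 12:12 h light cycle. Treatment began at 90 or 180 d of age: vehicle (80% PEG 400, 20% water, 0.1% Tween 20) or test compound 25 mg/kg/d by oral gavage for 3 mo. Brain Aβ peptides were then measured.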"}, "[8]": {"test": "Necropsy, histopathology and weight gain in chronically treated PSAPP mice", "type": "in vivo, mouse", "settings": "chronic 25 mg/kg/d, 3 mo", "in_short": "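Female PSAPP mice, 9–10 per group, were dosed with vehicle (PEG 400/water/Tween 20) or test compound 25 mg/kg/d by oral gavage for 3 mo. Body weight was recorded three times weekly to monitor weight gain. Necropsy and histopathology followed the treatment period.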"}, "histamine H1": {"biological_target": "histamine H1 (Homo sapiens, UniProt P35367)", "sequence (P35367 whole entry)": "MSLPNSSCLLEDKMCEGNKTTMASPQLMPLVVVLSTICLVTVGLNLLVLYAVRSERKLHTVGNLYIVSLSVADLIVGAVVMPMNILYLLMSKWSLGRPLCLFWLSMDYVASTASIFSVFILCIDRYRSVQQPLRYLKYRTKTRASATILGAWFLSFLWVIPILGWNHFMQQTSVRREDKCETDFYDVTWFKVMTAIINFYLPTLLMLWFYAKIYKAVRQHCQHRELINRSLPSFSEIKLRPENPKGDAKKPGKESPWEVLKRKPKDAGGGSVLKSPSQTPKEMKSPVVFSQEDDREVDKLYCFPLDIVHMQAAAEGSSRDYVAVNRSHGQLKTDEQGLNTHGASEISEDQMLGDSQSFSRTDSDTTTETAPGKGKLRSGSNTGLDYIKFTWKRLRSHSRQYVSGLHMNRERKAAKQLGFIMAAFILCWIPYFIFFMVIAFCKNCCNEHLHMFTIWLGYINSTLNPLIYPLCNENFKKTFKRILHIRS", "test": "CEREP off-target radioligand binding panel", "settings": "read-out: inhibition of ligand binding", "in_short": "as §1"}, "adenosine A3": {"biological_target": "adenosine A3 (Homo sapiens, UniProt P0DMS8)", "sequence (P0DMS8 whole entry)": "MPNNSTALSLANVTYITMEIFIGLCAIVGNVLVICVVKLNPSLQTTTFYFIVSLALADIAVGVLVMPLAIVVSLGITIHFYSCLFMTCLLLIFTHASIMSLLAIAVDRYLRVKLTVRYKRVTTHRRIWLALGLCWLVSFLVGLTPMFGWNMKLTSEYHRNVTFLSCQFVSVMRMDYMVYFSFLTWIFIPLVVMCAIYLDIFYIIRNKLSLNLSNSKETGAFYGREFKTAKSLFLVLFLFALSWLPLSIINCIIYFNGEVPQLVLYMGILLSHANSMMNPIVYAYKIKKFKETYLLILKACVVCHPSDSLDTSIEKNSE", "test": "CEREP off-target radioligand binding panel", "settings": "read-out: inhibition of ligand binding", "in_short": "as §1"}, "[9]": {"test": "Human PK and 50% effective dose projection"}, "CYP450 1A2": {"biological_target": "T1, CYP450 1A2 (Homo sapiens, UniProt P05177)", "T1 sequence (P05177 1-516)": "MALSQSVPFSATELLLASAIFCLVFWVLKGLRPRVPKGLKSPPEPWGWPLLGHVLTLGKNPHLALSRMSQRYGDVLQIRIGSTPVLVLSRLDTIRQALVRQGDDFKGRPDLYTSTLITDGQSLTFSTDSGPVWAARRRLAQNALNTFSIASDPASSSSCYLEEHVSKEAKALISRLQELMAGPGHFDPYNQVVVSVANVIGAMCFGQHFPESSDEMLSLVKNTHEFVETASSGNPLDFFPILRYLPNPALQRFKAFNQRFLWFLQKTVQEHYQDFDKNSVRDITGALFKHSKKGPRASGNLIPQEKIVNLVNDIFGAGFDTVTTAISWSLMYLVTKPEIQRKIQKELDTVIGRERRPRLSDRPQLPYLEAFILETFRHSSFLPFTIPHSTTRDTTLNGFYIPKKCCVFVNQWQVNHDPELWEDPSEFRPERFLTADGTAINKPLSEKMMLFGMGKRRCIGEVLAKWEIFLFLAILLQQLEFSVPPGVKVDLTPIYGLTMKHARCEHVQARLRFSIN", "test": "CYP450 inhibition, recombinant isoform", "type": "in vitro ADME", "in_short": "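Recombinant human CYP450 isoforms were incubated with isoform-specific probe substrates; for CYP3A4 these were midazolam and testosterone. Inhibition was quantified by LC-MS/MS analysis of probe-substrate turnover.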"}, "[10]": {"test": "Single-dose i.v./po PK in male CD-1 mice", "type": "in vivo, mouse", "settings": "for clearance: male, CD-1, mouse, plasma, iv, 1 mg/kg", "in_short": "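CD-1 mice received a single i.v. dose of 1 mg/kg (n = 12) or an oral gavage dose of 5 mg/kg (n = 12). Brains were collected at 1, 4, 8 and 12 h. Oral bioavailability came from i.v./po comparison; fabs came from kinetic analysis.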"}, "[11]": {"test": "GLP in vitro micronucleus evaluation", "type": "cell-based", "settings": "data not shown"}, "[12]": {"tested_on": "Aβ42 and Aβ40 levels in plasma and brain", "test": "Acute single-dose time course efficacy in C57BL/6J mice", "type": "in vivo, mouse"}, "[13]": {"settings": "PSAPP mice treated from 3 mo of age (prophylactic)"}, "[14]": {"settings": "PSAPP mice treated from 6 mo of age (disease-modifying)"}, "[15]": {"settings": "single oral dose 5 mg/kg, 6–12 h after administration"}},
  "data": [
    {"smiles": "COc1nc(-c2cc(C)c(N[C@@H](C)c3cc(F)cc(F)c3)nn2)ccc1-n1cnc(C)c1", "note": "[Compound 2, (S)-N-(1-(3,5-difluorophenyl)ethyl)-6-(6-methoxy-5-(4-methyl-1H-imidazol-1-yl)pyridin-2-yl)-4-methylpyridazin-3-amine]", "values": [
      {"measurement": "NOAEL at 7 d", "setting": "[1]; both, Sprague-Dawley, rat, in vivo", "result": "≥ 50", "unit": "mg/kg"},
      {"measurement": "safety margin over the efficacious dose (5 mg/kg)", "setting": "[1]; rats, 7-d DRF", "result": "10–20 fold"},
      {"measurement": "major metabolites", "setting": "[2]", "result": "no major metabolites"},
      {"measurement": "unique human metabolites", "setting": "[2]", "result": "absence of any unique human metabolites"},
      {"measurement": "inhibition at 10 µM", "setting": "μ opioid receptors", "result": "> 50", "unit": "%"},
      {"measurement": "in vivo mutagenicity (Pig-a mutant RBCs and RETs)", "setting": "[3]", "result": "negative"},
      {"measurement": "FaSSIF dissolved compound concentration", "setting": "[4]; FaSSIF pH 6.5, UV/Vis absorbance", "result": 80},
      {"measurement": "FeSSIF dissolved compound concentration", "setting": "[4]; FeSSIF pH 5.8, UV/Vis absorbance", "result": 79},
      {"measurement": "solubility kinetic", "setting": "[5]", "result": "< 1.3", "unit": "µM"},
      {"measurement": "CL as percent of reported hepatic blood flow", "setting": "[6]; hepatic blood flow 75 ml/min/kg", "result": "< 10", "unit": "%"},
      {"measurement": "fraction of dose absorbed from intestinal lumen (fabs)", "setting": "[6]; kinetic analysis", "result": "~90", "unit": "%"},
      {"measurement": "clearance", "setting": "[6]; male, Sprague-Dawley, rat, plasma, iv, 1 mg/kg, CL", "result": 6, "unit": "mL/min/kg"},
      {"measurement": "inhibition at 10 µM", "setting": "dopamine D1", "result": "> 50", "unit": "%"},
      {"measurement": "reduction of brain Aβ42, detergent-insoluble (formic acid) extract", "setting": "[7]; [13]", "result": 54, "unit": "%"},
      {"measurement": "reduction of brain Aβ42, detergent-soluble (RIPA buffer) extract", "setting": "[7]; [13]", "result": 44, "unit": "%"},
      {"measurement": "reduction of brain Aβ42, detergent-insoluble (formic acid) extract", "setting": "[7]; [14]", "result": 39, "unit": "%"},
      {"measurement": "reduction of brain Aβ42, detergent-soluble (RIPA buffer) extract", "setting": "[7]; [14]", "result": 45, "unit": "%"},
      {"measurement": "full-body necropsy and histopathology", "setting": "[8]", "result": "no overt evidence of toxicity"},
      {"measurement": "weight gain", "setting": "[8]; data not shown", "result": "no significant effect on weight gain"},
      {"measurement": "inhibition at 10 µM", "setting": "histamine H1", "result": "> 50", "unit": "%"},
      {"measurement": "inhibition at 10 µM", "setting": "adenosine A3", "result": "> 50", "unit": "%"},
      {"measurement": "fabs in humans (expected)", "setting": "[9]", "result": "~90", "unit": "%"},
      {"measurement": "predicted human CL", "setting": "[9]; allometric scaling from mouse, rat, NHP", "result": "~5", "unit": "mL/min/kg"},
      {"measurement": "AUC", "setting": "[9]; human, plasma", "result": 4320, "unit": "ng·h/mL"},
      {"measurement": "IC50", "setting": "CYP450 1A2", "result": 12, "unit": "µM"},
      {"measurement": "clearance", "setting": "[10]; CL, mice", "result": 8, "unit": "mL/min/kg"},
      {"measurement": "clearance", "setting": "[10]; Cl, male CD-1 mice", "result": 8.05, "unit": "mL/min/kg"},
      {"measurement": "CL as percent of reported hepatic blood flow", "setting": "[10]; mice, hepatic blood flow 95 ml/min/kg", "result": "< 10", "unit": "%"},
      {"measurement": "fraction of dose absorbed from intestinal lumen (fabs)", "setting": "[10]; mice, kinetic analysis", "result": "~90", "unit": "%"},
      {"measurement": "GLP in vitro micronucleus evaluation", "setting": "[11]", "result": "negative"},
      {"measurement": "reduction of brain Aβ42 levels", "setting": "[12]; [15]", "result": "~50", "unit": "%"},
      {"measurement": "reduction of plasma Aβ42 levels", "setting": "[12]; [15]", "result": "~70", "unit": "%"},
      {"measurement": "duration of appreciable lowering of brain Aβ42 peptide levels", "setting": "[12]; single oral dose 10 mg/kg", "result": "~24", "unit": "h"},
      {"measurement": "reduction of Aβ42 levels in brain at peak reduction", "setting": "[12]; single oral dose 10 mg/kg", "result": "> 70", "unit": "%"},
      {"measurement": "reduction of Aβ42 levels in plasma at peak reduction", "setting": "[12]; single oral dose 10 mg/kg", "result": "> 90", "unit": "%"},
      {"measurement": "time of maximal reduction of Aβ42 levels in plasma", "setting": "[12]; single oral dose 5 or 10 mg/kg", "result": 1, "unit": "h"}
    ]}
  ]
}
